Activity calls are given as the source filed them. The calls are words filed in the database; no cut-off is given here.
Tests used:
[1] = test system: Mus musculus; assay: Anti-fibrotic activity in C57BL/6 mouse model of bleomycin-induced lung fibrosis assessed as protection of alveolar tissue structure at 100 mg/kg, po administered for […] starting from day 8 post bleomycin treatment by hematoxylin and eosin staining based microscopic analysis; type: functional, organism-based; conditions: time 14.0 day
In short: (§1)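 Male C57BL/6 mice, 8 weeks old, n=10 per group; lung fibrosis from one intratracheal instillation of bleomycin 3 U/kg in 0.075 mL saline, saline-only controls. Daily oral dosing days 1–30 (prevention) or days 8–21 (treatment). Left lungs fixed in 10% formalin 24 h, paraffin-embedded, 5 µm sections stained with H&E (also Masson's trichrome) and examined by microscopy.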

[2] = AUC (0 to t) in Sprague-Dawley rat at 5 mg/kg, iv; type: ADME, organism-based; parameters: dose 5 mg/kg; conditions: in vivo
In short: (§2)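 Rats received a single 5 mg/kg dose, either intravenously or orally. AUC0-t was derived from plasma concentration–time curves after that one dose. n = 5 per the reported oral data.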

[3] = test system: Mus musculus; assay: Anti-fibrotic activity in C57BL/6 mouse model of bleomycin-induced lung fibrosis assessed as protection of alveolar tissue structure at 50 to 100 mg/kg, po administered for 30 days starting from day 1 post bleomycin treatment by hematoxylin and eosin staining based microscopic analysis; type: functional, organism-based; conditions: dose 50-100 mg/kg, time 30.0 day; in short: as §1
[4] = Oral bioavailability in Sprague-Dawley rat at 5 mg/kg; type: ADME, organism-based; conditions: in vivo
In short: (§3)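 Rats were given a single 5 mg/kg dose intravenously or orally, and plasma concentration–time curves were followed. t1/2, tmax, AUC0-t and oral bioavailability (n = 5) were derived from these curves.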

[5] = Effect on total p38 expression in TGFbeta-stimulated rat NRK-49F at 20 to 40 uM preincubated for 1 to 2 hrs followed by TGF-beta stimulation and measured after 1 hr by Western blot analysis; type: tissue-based; conditions: dose lower 20 µM, time lower 2 hrs, dose upper 40 µM, time upper 3 hrs
In short: (§4)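 NRK-49F cells were pretreated with or without compound (20 and 40 µM) for 1 or 2 h, then stimulated with TGF-β 5 ng/mL for 1 h. Lysates were made in RIPA with PMSF and protease inhibitors, and 30–40 µg protein was run on 10–12% SDS-PAGE and moved to PVDF. Blots were probed for phospho- and total Smad2, Smad3, p38 and ERK1/2, with GAPDH as loading control and ECL detection.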

[6] = test system: Mus musculus; assay: Anti-fibrotic activity in C57BL/6 mouse model of bleomycin-induced lung fibrosis assessed as survival rate at 50 mg/kg, po administered for […] starting from day 8 post bleomycin treatment; type: functional, organism-based; conditions: time 14.0 day
In short: (§5)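 Survival was followed in male C57BL/6 mice (8 weeks, n=10 per group) after one intratracheal bleomycin dose of 3 U/kg in 0.075 mL saline. Oral dosing was daily, days 1–30 (prevention) or days 8–21 (treatment), with survival curves plotted.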

[7] = Tmax in Sprague-Dawley rat at 5 mg/kg, po; type: ADME, organism-based; conditions: in vivo; in short: as §3
[8] = Effect on total […] expression in TGFbeta-stimulated rat NRK-49F at 20 to 40 uM preincubated for 1 to 2 hrs followed by TGF-beta stimulation and measured after 1 hr by Western blot analysis; conditions: dose lower 20 µM, time lower 2 hrs, dose upper 40 µM, time upper 3 hrs; in short: as §4
[9] = test system: NRK-49F; assay: Inhibition of TGF-beta-induced collagen-1 protein expression in rat NRK-49F cells at 20 to 40 uM incubated for 24 hrs by Western blotting analysis; type: functional, cell-based; conditions: dose 20-40 µM
[10] = Tmax in Sprague-Dawley rat at 5 mg/kg, iv; type: ADME, organism-based; conditions: in vivo; in short: as §3
[11] = Effect on total Smad3 expression in TGFbeta-stimulated rat NRK-49F at 20 to 40 uM preincubated for 1 to 2 hrs followed by TGF-beta stimulation and measured after 1 hr by Western blot analysis; conditions: dose lower 20 µM, time lower 2 hrs, dose upper 40 µM, time upper 3 hrs; in short: as §4
[12] = Cytotoxicity against rat NRK-49F cells assessed as cell survival rate at 10 uM incubated for 72 hrs by MTT assay; type: cell-based; conditions: read-out: Activity
In short: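 NRK-49F cells were seeded at 0.5×10^5 cells/ml, cultured overnight, then exposed to compound 10 µM for 72 h. MTT was added and incubated 4 h, formazan dissolved in DMSO and absorbance read. Survival = (treated − zero)/(blank − zero) A ×100%, done in triplicate.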

[13] = test system: Mus musculus; assay: Anti-fibrotic activity in C57BL/6 mouse model of bleomycin-induced lung fibrosis assessed as reduction in collagen deposition by measuring hydroxyproline content in lung at 100 mg/kg, po administered for […] starting from day 8 post bleomycin treatment; type: functional, organism-based; conditions: time 14.0 day
In short: (§6)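 In the bleomycin mouse model (male C57BL/6, 8 weeks, 3 U/kg intratracheal in saline, n=10 per group), daily oral dosing ran days 1–30 or days 8–21. Right lungs were dried, acid hydrolysed, filtered and brought to pH 6.5–8.0. Hydroxyproline was read by chloramine-T spectrophotometry with a kit.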

[14] = Effect on total Smad2 expression in TGFbeta-stimulated rat NRK-49F at 20 to 40 uM preincubated for 1 to 2 hrs followed by TGF-beta stimulation and measured after 1 hr by Western blot analysis; conditions: dose lower 20 µM, time lower 2 hrs, dose upper 40 µM, time upper 3 hrs; in short: as §4
[15] = test system: L929; assay: Antimigratory activity in mouse L929 cells assessed as inhibition of TGF-beta-induced cell migration at 10 uM incubated for 24 hrs by wound healing assay; type: functional, cell-based
In short: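 Mouse L929 fibroblasts (MEM, 10% FBS, 37 °C, 5% CO₂) were grown to confluence and scratched with a pipette tip to a 100 µm wound. They were then kept in serum-free medium with or without TGF-β 5 ng/ml and compound 10 µM for 24 h. Wounds were imaged by light microscopy at 0, 12 and 24 h.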

[16] = test system: Mus musculus; assay: Anti-fibrotic activity in C57BL/6 mouse model of bleomycin-induced lung fibrosis assessed as suppression of smad3 phosphorylation level in lung at 50 to 100 mg/kg, po administered for 30 days starting from day 1 post bleomycin treatment by immunohistochemistry staining based microscopic analysis; type: functional, organism-based; conditions: dose 50-100 mg/kg, time 30.0 day
In short: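 Male C57BL/6 mice, 8 weeks, got intratracheal bleomycin 3 U/kg in 0.075 mL saline, then daily oral dosing days 1–30. Left lungs were formalin-fixed (10%, 24 h) and paraffin-embedded; 5 µm sections were incubated with antibody at 4 °C overnight for immunohistochemistry of phospho-Smad3 and imaged by microscopy.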

[17] = test system: NRK-49F; assay: Inhibition of TGF-beta-induced alpha-SMA protein expression in rat NRK-49F cells at 20 to 40 uM incubated for 24 hrs by Western blotting analysis; type: functional, cell-based; conditions: dose 20-40 µM
[18] = test system: Mus musculus; assay: Anti-fibrotic activity in C57BL/6 mouse model of bleomycin-induced lung fibrosis assessed as reduction in inflammatory cell infiltration at 50 to 100 mg/kg, po administered for 30 days starting from day 1 post bleomycin treatment by hematoxylin and eosin staining based microscopic analysis; type: functional, organism-based; conditions: dose 50-100 mg/kg, time 30.0 day; in short: as §1
[19] = target: Mothers against decapentaplegic homolog 3 (Rattus norvegicus) (UniProt P84025); assay: Inhibition of TGF-beta induced SMAD3 phosphorylation in rat NRK-49F cells at 20 to 40 uM pretreated with compound for 1 to 2 hrs followed by TGF-beta stimulation for 1 hr by Western blot analysis; type: cell-based; conditions: dose 20-40 µM, time 2-3 hrs; in short: as §4
[20] = target: Mitogen-activated protein kinase 1 and 3 (ERK2 and ERK1) (Rattus norvegicus) (UniProt P63086+P21708); assay: Inhibition of TGF-beta induced ERK1/2 phosphorylation in rat NRK-49F cells at 20 to 40 uM pretreated with compound for 1 to 2 hrs followed by TGF-beta stimulation for 1 hr by Western blot analysis; type: cell-based; conditions: dose 20-40 µM, time 2-3 hrs; in short: as §4
[21] = AUC (0 to t) in Sprague-Dawley rat at 5 mg/kg, po; type: ADME, organism-based; parameters: dose 5 mg/kg; conditions: in vivo; in short: as §2
[22] = test system: Mus musculus; assay: Anti-fibrotic activity in C57BL/6 mouse model of bleomycin-induced lung fibrosis assessed as survival rate at 50 to 100 mg/kg, po administered for 30 days starting from day 1 post bleomycin treatment; type: functional, organism-based; conditions: dose 50-100 mg/kg, time 30.0 day; in short: as §5
[23] = test system: NRK-49F; assay: Inhibition of TGF-beta induced p38 phosphorylation in rat NRK-49F cells at 20 to 40 uM pretreated with compound for 1 to 2 hrs followed by TGF-beta stimulation for 1 hr by Western blot analysis; type: cell-based; conditions: dose 20-40 µM, time 2-3 hrs; in short: as §4
[24] = test system: NRK-49F; assay: Inhibition of TGF-beta-induced collagen accumulation in rat NRK-49F cells at 10 uM incubated for 2 days by PSR staining based microscopic analysis relative to control; type: functional; conditions: 48 h, time 2 day
In short: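 NRK-49F cells were grown 3 days in DMEM with 5% FBS, then 2 days in DMEM with 1% ITS. Next came 2 days with TGF-β 5 ng/ml plus or minus compound 10 µM. Cells were fixed in 4% paraformaldehyde and stained 4 h with 0.1% Picrosirius Red, then rinsed with acetic acid. Dye was eluted with 0.1 M NaOH and OD read at 540 nm. Inhibition = […] ×100%, in triplicate.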

[25] = Half life in Sprague-Dawley rat at 5 mg/kg, po; type: ADME, organism-based; conditions: in vivo; in short: as §3
[26] = target: Mothers against decapentaplegic homolog 2 (Rattus norvegicus) (UniProt O70436); assay: Inhibition of TGF-beta induced SMAD2 phosphorylation in rat NRK-49F cells at 20 to 40 uM pretreated with compound for 1 to 2 hrs followed by TGF-beta stimulation for 1 hr by Western blot analysis; type: cell-based; conditions: dose 20-40 µM, time 2-3 hrs; in short: as §4
[27] = Half life in Sprague-Dawley rat at 5 mg/kg, iv; type: ADME, organism-based; conditions: in vivo; in short: as §3
[28] = test system: Mus musculus; assay: Anti-fibrotic activity in C57BL/6 mouse model of bleomycin-induced lung fibrosis assessed as reduction in collagen deposition by measuring hydroxyproline content in lung at 50 to 100 mg/kg, po administered for 30 days starting from day 1 post bleomycin treatment; type: functional, organism-based; conditions: dose 50-100 mg/kg, time 30.0 day; in short: as §6
[29] = test system: Mus musculus; assay: Anti-fibrotic activity in C57BL/6 mouse model of bleomycin-induced lung fibrosis assessed as survival rate at 50 mg/kg, po administered for 30 days starting from day 1 post bleomycin treatment; type: functional, organism-based; conditions: time 30.0 day; in short: as §5
[30] = test system: Mus musculus; assay: Anti-fibrotic activity in C57BL/6 mouse model of bleomycin-induced lung fibrosis assessed as protection of alveolar tissue structure at 50 mg/kg, po administered for 30 days starting from day 1 post bleomycin treatment by hematoxylin and eosin staining based microscopic analysis; type: functional, organism-based; conditions: time 30.0 day; in short: as §1
[31] = test system: Mus musculus; assay: Anti-fibrotic activity in C57BL/6 mouse model of bleomycin-induced lung fibrosis assessed as reduction in collagen deposition by measuring hydroxyproline content in lung at 50 mg/kg, po administered for […] starting from day 8 post bleomycin treatment; type: functional, organism-based; conditions: time 14.0 day; in short: as §6
[32] = test system: Mus musculus; assay: Anti-fibrotic activity in C57BL/6 mouse model of bleomycin-induced lung fibrosis assessed as reduction in collagen deposition by measuring hydroxyproline content in lung at 50 mg/kg, po administered for 30 days starting from day 1 post bleomycin treatment; type: functional, organism-based; conditions: time 30.0 day; in short: as §6
[33] = test system: Mus musculus; assay: Anti-fibrotic activity in C57BL/6 mouse model of bleomycin-induced lung fibrosis assessed as reduction in inflammatory cell infiltration at 50 mg/kg, po administered for 30 days starting from day 1 post bleomycin treatment by hematoxylin and eosin staining based microscopic analysis; type: functional, organism-based; conditions: time 30.0 day; in short: as §1
[34] = test system: Mus musculus; assay: Anti-fibrotic activity in C57BL/6 mouse model of bleomycin-induced lung fibrosis assessed as protection of alveolar tissue structure at 50 mg/kg, po administered from day 8 to day 21 post bleomycin treatment by hematoxylin and eosin staining based microscopic analysis; conditions: time 14.0 day

Mothers against decapentaplegic homolog 3 (Rattus norvegicus), sequence (P84025 whole entry, looked up): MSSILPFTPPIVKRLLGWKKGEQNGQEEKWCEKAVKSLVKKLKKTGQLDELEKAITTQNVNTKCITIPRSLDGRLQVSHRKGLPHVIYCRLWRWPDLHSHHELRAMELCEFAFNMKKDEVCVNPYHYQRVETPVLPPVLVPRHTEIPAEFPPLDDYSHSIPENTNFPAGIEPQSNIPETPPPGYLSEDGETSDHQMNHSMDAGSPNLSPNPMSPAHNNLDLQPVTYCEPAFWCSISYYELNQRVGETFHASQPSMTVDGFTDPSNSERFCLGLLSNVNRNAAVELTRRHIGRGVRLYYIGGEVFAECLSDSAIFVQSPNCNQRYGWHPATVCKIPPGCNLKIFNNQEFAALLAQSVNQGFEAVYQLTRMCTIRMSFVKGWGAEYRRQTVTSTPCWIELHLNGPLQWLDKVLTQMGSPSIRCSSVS
Mitogen-activated protein kinase 1 and 3 (ERK2 and ERK1) (Rattus norvegicus), sequence (P21708 whole entry, looked up): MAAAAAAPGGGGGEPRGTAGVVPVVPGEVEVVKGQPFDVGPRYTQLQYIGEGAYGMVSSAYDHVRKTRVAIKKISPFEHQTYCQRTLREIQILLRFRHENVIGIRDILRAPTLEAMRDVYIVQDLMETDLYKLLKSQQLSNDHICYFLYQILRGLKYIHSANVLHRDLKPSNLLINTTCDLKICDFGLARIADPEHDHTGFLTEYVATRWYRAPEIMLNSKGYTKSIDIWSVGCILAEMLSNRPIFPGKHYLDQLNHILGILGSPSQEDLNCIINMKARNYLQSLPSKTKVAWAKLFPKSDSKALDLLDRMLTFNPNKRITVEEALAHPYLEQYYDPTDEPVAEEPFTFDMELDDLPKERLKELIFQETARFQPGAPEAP
Mitogen-activated protein kinase 1 and 3 (ERK2 and ERK1) (Rattus norvegicus), sequence (P63086 whole entry, looked up): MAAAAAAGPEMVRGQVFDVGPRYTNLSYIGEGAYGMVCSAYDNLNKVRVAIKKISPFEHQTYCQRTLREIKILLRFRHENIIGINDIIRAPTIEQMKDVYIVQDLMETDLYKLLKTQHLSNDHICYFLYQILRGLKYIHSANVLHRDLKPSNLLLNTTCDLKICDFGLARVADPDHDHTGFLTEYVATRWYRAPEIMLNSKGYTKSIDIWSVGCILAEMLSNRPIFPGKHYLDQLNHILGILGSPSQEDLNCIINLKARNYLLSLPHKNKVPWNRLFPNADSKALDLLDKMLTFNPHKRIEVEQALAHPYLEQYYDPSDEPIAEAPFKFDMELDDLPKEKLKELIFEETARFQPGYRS
Mothers against decapentaplegic homolog 2 (Rattus norvegicus), sequence (O70436 whole entry): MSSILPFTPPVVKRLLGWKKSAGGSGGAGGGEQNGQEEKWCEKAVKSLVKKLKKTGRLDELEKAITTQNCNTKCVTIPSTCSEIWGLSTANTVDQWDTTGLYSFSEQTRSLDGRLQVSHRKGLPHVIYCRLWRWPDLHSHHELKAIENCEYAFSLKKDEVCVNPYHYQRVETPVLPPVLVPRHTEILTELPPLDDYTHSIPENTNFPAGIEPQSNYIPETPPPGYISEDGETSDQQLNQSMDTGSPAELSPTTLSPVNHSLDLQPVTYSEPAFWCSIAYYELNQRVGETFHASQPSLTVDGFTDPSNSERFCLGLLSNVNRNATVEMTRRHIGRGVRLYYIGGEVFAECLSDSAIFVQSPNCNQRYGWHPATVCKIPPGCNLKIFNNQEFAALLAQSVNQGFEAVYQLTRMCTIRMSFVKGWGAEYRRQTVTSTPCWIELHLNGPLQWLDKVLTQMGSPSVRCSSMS

O=C(CN1CCN(C(=O)C2CC2)CC1)Nc1ccc(Oc2cc(=O)[nH]c3ccccc23)c(F)c1
Activity [1]: Active
AUC(0-t) [2]: 13100 ng·h/mL
Activity [3]: Active
bioavailability [4]: 41.5%
Activity [5]: Non-Toxic
Activity [6]: Active
Tmax [7]: 4.33 h
Activity [8]: Non-Toxic
inhibition [9]: Active
Tmax [10]: 4.8 min
Activity [11]: Non-Toxic
viability at 72 h, 10 µM [12]: 97.5%
Activity [13]: Active
Activity [14]: Non-Toxic
inhibition [15]: Active
Activity [16]: Active
inhibition [17]: Active
Activity [18]: Active
inhibition [19]: Dose-dependent effect
inhibition [20]: Active
AUC(0-t) [21]: 5460 ng·h/mL
Activity [22]: Active
inhibition [23]: Active
inhibition at 10 µM [24]: 87.5%
half-life [25]: 3.5 h
inhibition [26]: Dose-dependent effect
half-life [27]: 4.39 h
Activity [28]: Active

COC(=O)c1ccc2c(c1)NC(=O)/C2=C(\Nc1ccc(N(C)C(=O)CN2CCN(C)CC2)cc1)c1ccccc1 [NINTEDANIB]
Activity [29]: Active
bioavailability [4]: 12%
Activity [30]: Active
inhibition [9]: Active
Activity [31]: inactive
inhibition [15]: Active
inhibition [17]: Active
inhibition at 10 µM [24]: 95.5%
Activity [32]: Active
Activity [33]: Active
Activity [34]: inactive

— ChEMBL document CHEMBL4680254, “Design, synthesis and discovery of 2(1H)-quinolone derivatives for the treatment of pulmonary fibrosis through inhibition of TGF-β/smad dependent and independent pathway” (Eur J Med Chem, 2020)
